# Hits are enriched below; roughly 6.6% of the tested compounds scored in any of these assays.
# Her2 expr inh = Her2 kinase expression inhibition; P04626; SKBR-3 HER2 protein level, AlphaScreen, 18-24 h; active compounds read low; HER2 level % of control, % at 10 µM; 65,000 compounds, 0.69% hits; AID 645;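 active = HER2 level under 5% of the carrier-only control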;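 note: 100% = DMSO carrier and 0% = 500 nM PU-H71 HSP90 inhibitor; lower value means stronger loss of Her2 protein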
# HEK293 NFkB inh = lowers PMA/ionomycin-induced NF-kB signal in HEK293 cells; HEK-293 NF-kB luciferase reporter, luminescence; inhibition, % at 3 µM; 62,000 compounds, 0.21% hits; AID 465;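 active = inhibition above the mean of all tested compounds plus 3 SD, cut at about 40% in these data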;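 note: 0% = stimulated DMSO wells and 100% = 10 µM reference inhibitor 5653914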
#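 System – HEK-293 cells with stable firefly luciferase reporter driven by four HIV NF-kB elements · Doses – one dose, 3 µM · Schedule – 1 h compound pre-incubation, 16 h PMA/ionomycin at 37 °C · Technique – luminescence from luciferase substrate reagent · Measure – percent inhibition normalized per plate to DMSO and reference-inhibitor controls · Replicates – tested once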
# M1 ag = M1 muscarinic receptor agonism; 64,000 compounds, 3% hits; B-score at 10 µM; CHO-M1 cells, Fluo-4 calcium fluorescence, agonist mode; active compounds read high; AID 626;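 active = fluorescence rise, raw or as B-score row- and column-corrected plate score, outside the 99.7% band of its plate's samples, either direction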
# BAP1 inh = blocks human BAP1 ubiquitin-AMC hydrolysis | Q92560 | recombinant BAP1, Ub-AMC hydrolysis fluorescence kinetic; active compounds read low | calls only at 20 µM | 72,000 compounds, 0.48% hits;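 active = activity remaining at or below 50% of control, provided the compound also passes the data quality filters; inactive = the rest, including low values that fail the filters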;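 note: 100% = DMSO wells rate and 0% = substrate alone blank rate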
# Target sequence (Q92560 whole entry, looked up): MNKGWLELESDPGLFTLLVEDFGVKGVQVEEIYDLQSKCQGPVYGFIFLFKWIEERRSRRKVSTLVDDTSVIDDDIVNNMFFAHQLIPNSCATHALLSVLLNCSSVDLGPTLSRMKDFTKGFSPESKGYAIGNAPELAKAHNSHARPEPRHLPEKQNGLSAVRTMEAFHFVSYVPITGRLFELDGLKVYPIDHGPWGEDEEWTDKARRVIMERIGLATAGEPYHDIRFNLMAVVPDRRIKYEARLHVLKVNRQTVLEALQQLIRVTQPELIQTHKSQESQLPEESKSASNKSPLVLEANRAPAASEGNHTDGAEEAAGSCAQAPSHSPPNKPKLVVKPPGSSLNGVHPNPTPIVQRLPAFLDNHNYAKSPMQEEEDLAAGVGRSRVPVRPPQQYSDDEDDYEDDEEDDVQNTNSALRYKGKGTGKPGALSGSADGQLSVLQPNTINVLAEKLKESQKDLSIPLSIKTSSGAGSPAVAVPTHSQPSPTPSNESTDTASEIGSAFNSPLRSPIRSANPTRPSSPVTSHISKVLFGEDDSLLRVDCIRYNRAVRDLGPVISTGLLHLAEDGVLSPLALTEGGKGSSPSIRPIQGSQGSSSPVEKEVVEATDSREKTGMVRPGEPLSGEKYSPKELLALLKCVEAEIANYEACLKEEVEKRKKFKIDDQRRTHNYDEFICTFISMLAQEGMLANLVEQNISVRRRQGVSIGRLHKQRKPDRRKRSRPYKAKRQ
# JNK3 blocker = JNK3 (human) kinase inhibition; purified JNK3 kinase activity, HTS; inhibition, % at 8 µM; 60,000 compounds, 0.61% hits; AID 746; in the data active = inhibition above about 17%;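 note: 0% = DMSO and 100% = reference inhibitor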
# M1 antag = M1 muscarinic receptor (rat) antagonism | P08482 | CHO-M1 cells, Fluo-4 calcium, ACh EC80 antagonist mode; active compounds read low | B-score at 10 µM | 64,000 compounds, 3.4% hits;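 active = calcium fluorescence response, raw or row-and-column corrected B-score, differing from the plate sample mean either way at a set confidence level, mostly lower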
# M1 antag conf = confirmation of rat M1 muscarinic receptor antagonists | shares compounds with M1 antag | CHO-M1 cells, Fluo-4 calcium, ACh EC80 antagonism; active compounds read low | calcium response (max-min fluorescence) at 10 µM | 1,700 compounds, 43% hits | AID 677;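 active = calcium response below the same-plate mean of wells given acetylcholine alone at its 80%-effect dose, minus 3 SD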;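 note: raw fluorescence intensity difference in arbitrary instrument units and not normalized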
# mGluR4 antag = selectivity test for M1 antagonists: human mGluR4 receptor | shares compounds with M1 antag | CHO-mGluR4 calcium flux, Fluo-4 fluorescence, glutamate EC80; active compounds read low | fluorescence response (max-min) at 10 µM | 1,700 compounds, 0.9% hits;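 active = fluorescence response below the plate's average for near-maximal glutamate wells, less 3 SD of those wells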;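 note: raw unnormalized fluorescence span taken in the window right after glutamate addition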
# * hit, by the source's call; i = inactive; nt = no result shown.
SMILES,Her2 expr inh,HEK293 NFkB inh,M1 ag,BAP1 inh,JNK3 blocker,M1 antag,M1 antag conf,mGluR4 antag
OCCN=C(c1ccccc1)C12CN3CN(CN(C3)C1)C2,111,nt,-0.87,i,5,-2.4*,466,215
O=C(NC1CCCCC1)C(c1ccccc1)N1CCCC1 (configuration not stated),106,13,0,nt,nt,-13*,121*,251
Cc1nc(NCc2ccco2)c2oc3ccccc3c2n1,nt,12,-1,i,nt,-0.41,nt,nt
O=C(O)c1cc(NC(=O)c2ccc3c(c2)C(=O)N(C2CCCCC2)C3=O)cc(C(=O)O)c1,nt,nt,nt,i,nt,nt,nt,nt
COc1cccc2cc(-c3ccc([N+](=O)[O-])cc3)c(=O)oc12,nt,nt,nt,i,nt,nt,nt,nt
O=c1ccc2cc3c([nH]c4ccc(Br)cc43)oc-2c1O,108,3,0.23,nt,4,-1.4*,629,227
CCC(C)OC(=O)C1=C(C)NC(=O)NC1c1ccccc1F (configuration not stated),nt,nt,nt,i,nt,nt,nt,nt
O=C(Nc1nc(-c2cccc([N+](=O)[O-])c2)cs1)c1ccccc1Br,nt,nt,nt,i,nt,nt,nt,nt
O=C(CN1CCOCC1)OCCCC1CCCCC1,112,10,-0.9,i,5,-3.9*,517,194
CCn1c(C(=O)NCCCN2CCc3ccccc3C2)cc2sccc21,119,23,0.17,i,-2,-3.6*,492*,233
O=c1c2[nH]c3ccccc3c2ncn1Cc1ccncc1,75,-3,0.93,i,14,0.28,nt,nt
CCOC(=O)c1c(NC(=O)Cc2ccc(OC)c(OC)c2)sc2c1CCCC2,nt,nt,nt,i,nt,nt,nt,nt
COc1cc2nc3c4ccccc4n(CC#N)c3nc2cc1OC,66,5,-0.4,i,5,0.81,nt,nt
CC(=O)c1c(C)[nH]c(C(=O)OCC(=O)Nc2ncc(Cl)c(C)c2Cl)c1C,100,5,-0.19,i,7,-15*,567,234
Cn1c(=O)c2c(nc(SCCN3CCOCC3)n2Cc2ccccc2)n(C)c1=O,110,-5,-0.63,i,0,-0.006,nt,nt
Cc1cc2nc(-c3ccc(SCC(=O)N4CCN(C(=O)c5ccco5)CC4)nc3)[nH]c2cc1C,88,-10,0.59,nt,nt,-0.58,nt,nt
CSc1nc2sc3c(c2c(=O)n1C1CCCCC1)CCN(C)C3,147,nt,-0.038,i,-1,-4.8*,185*,218
CCN(CCCc1ccccc1)CCCc1ccccc1,85,nt,-1.2,i,2,-13*,18*,256
O=C(Nc1ccc2snnc2c1)N1CCOCC1,98,-1,-1.4,i,4,-2.4*,599,208
O=C(CSc1nnc(CNC(=O)c2ccccc2F)o1)c1ccccc1,104,14,-2,i,nt,-3.2*,611,245
CCNC(=O)C1CC(=O)N(Cc2ccc(F)cc2)C(=Nc2ccc(OC)cc2)S1 (configuration not stated),98,0,-0.68,i,3,1.3,nt,nt
CC(C(=O)Nc1ccccc1C#N)N1C(=O)c2ccccc2C1=O (configuration not stated),nt,nt,nt,i,nt,nt,nt,nt
CCn1c(-c2cc(OC)c(OC)c(OC)c2)n[nH]c1=S,130,14,-0.091,i,7,-0.038,nt,nt
C=CCn1c(SCC(=O)OC)nc2sc3c(c2c1=O)CCN(C)C3,144,nt,0.03,i,-9,-5.3*,198*,212
COc1ccc(OCC(=O)Nc2ccc(C)cc2)cc1,102,15,-1,i,2,-14*,516,216
SMILES,Her2 expr inh,HEK293 NFkB inh,M1 ag,BAP1 inh,JNK3 blocker,M1 antag,M1 antag conf,mGluR4 antag
CCOC(=O)N1CCC(Nc2c(NCCN3CCN(Cc4ccccc4)CC3)c(=O)c2=O)CC1,95,-3,0.027,i,-6,-6.7*,551,254
CCOC(=O)N(C)OC(=O)Nc1ccc(Cl)c(Cl)c1,99,1,-1.4,i,-8,-1,nt,nt
Cc1ccc(-c2cc(C(=O)NCc3ccc4c(c3)OCO4)[nH]n2)c(O)c1C,69,2,0.36,i,4,-1.6*,653,195
CC(C)(C)NC(=O)c1nn2c(c1Cl)NC(c1ccco1)CC2C(F)(F)F (configuration not stated),nt,nt,nt,i,nt,nt,nt,nt
O=S(=O)(c1ccc2c(c1)OCCO2)N1CCC(O)(c2ccc(Cl)cc2)CC1,85,15,-0.66,i,2,-8.7*,475*,260
COc1cc(C(=O)Nc2ccc(NC(=O)c3ccccc3)c(Cl)c2)cc(OC)c1OC,nt,nt,nt,i,nt,nt,nt,nt
COc1cccc(CNC(=O)CCn2c(=O)oc3ccccc32)c1,82,14,-0.32,i,5,-3.5*,538,253
CCN(CC)CCCNC(=O)c1c(O)c2c([nH]c1=O)CCCC2,141,5,-1,i,6,-0.61,nt,nt
CCOc1ccc(NC(=O)CN(c2ccc(OC)cc2)S(C)(=O)=O)cc1,84,-18,-0.69,i,6,-3.5*,612,241
CCCSc1nc(N)c2c3c(sc2n1)CN(C)CC3,182,2,0.63,nt,nt,-3.9*,485*,213
Cc1ccc(C)n1-c1ccc(-c2nnco2)cc1,90,9,-0.43,i,-3,0.075,nt,nt
CCc1ccc(-c2nc(CN3CCC(C(=O)N4CCN(c5ccccn5)CC4)CC3)c(C)o2)cc1,102,8,0.42,i,-2,-2.6*,411,213
Cc1cc(NC(=O)c2cccc(S(=O)(=O)Nc3cc(C)on3)c2)no1,nt,nt,nt,i,nt,nt,nt,nt
O=c1c(CN2CCN(Cc3ccccc3)CC2)coc2ccc(Cl)cc12,116,7,-0.83,i,7,-4.2*,365*,194
CCN(CC)CCCn1c(=S)[nH]c2cc(Cl)ccc2c1=O,118,12,-0.022,i,nt,-1.6,nt,nt
CS(=O)(=O)Nc1ccc(Cc2ccc(NS(C)(=O)=O)cc2)cc1,nt,17,-0.065,i,2,-3.2*,552,230
CCCCC1CCC(c2nn(CC(=O)O)c(=N)s2)CC1 (configuration not stated),nt,nt,nt,i,nt,nt,nt,nt

# From PubChem BioAssay
